MrgX1 ag – agonists of human MrgX1 receptor. MrgX1-HEK293 cells, Fluo-4 calcium fluorescence, agonist mode; hits give high values. B-score at 10 µM. actives 0.44% (n = 310,000). AID 588627;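 active means calcium response B-score plate-corrected fluorescence ratio at least 3 library SD, with starting fluorescence B-score inside 5 SD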
Target sequence (Q96LB2 whole entry, looked up): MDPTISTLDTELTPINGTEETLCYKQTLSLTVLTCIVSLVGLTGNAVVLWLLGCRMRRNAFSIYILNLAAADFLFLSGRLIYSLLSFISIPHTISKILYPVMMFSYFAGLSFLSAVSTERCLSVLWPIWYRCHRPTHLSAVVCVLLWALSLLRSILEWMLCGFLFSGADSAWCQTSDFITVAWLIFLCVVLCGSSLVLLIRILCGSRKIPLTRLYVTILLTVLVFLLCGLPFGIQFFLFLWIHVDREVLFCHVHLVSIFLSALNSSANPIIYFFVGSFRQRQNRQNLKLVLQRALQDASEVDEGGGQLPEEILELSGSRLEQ
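Test system: Stable human MrgX1 HEK293 cell line | Schedule: Overnight plating before 1 h dye loading | Read-out basis: Baseline-normalised fluorescence change ratio, B-scored | Detection: Kinetic calcium dye fluorescence, Fluo-4 NW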
RGS4 act – potentiators or activators of RGS4 | HEK293 M3R/inducible RGS4, carbachol calcium flux Fluo4; hits give low values | B-score at 10 µM | actives 0.92% (n = 310,000) | AID 463111;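 active means B-score of the integrated calcium signal more than 4 SD below the library mean, with starting fluorescence not abnormally high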;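 further: negative B-score means reduced calcium response which marks RGS4 activation or potentiation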
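test system = M3R-expressing HEK293 line, RGS4 induced by doxycycline | probe or stimulus = carbachol at ECmax as muscarinic agonist stimulus | timing = dye loading 30 min 37 °C, buffer rest 30 min RT | signal = calcium dye Fluo4 fluorescence | evaluation = B score from integrated fluorescence ratio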
RGS4 block – inhibitors of human RGS4; P49798; HEK293 M3R/RGS4 inducible, Fluo-4 calcium flux; hits give high values; triggered by carbachol at its EC20; B-score at 10 µM; actives 0.45% (n = 310,000);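 active means B-score, a plate-corrected calcium signal, over three deviations above library mean, with baseline fluorescence within five deviations of library mean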;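 further: RGS4 expression induced by doxycycline in cells with stable M3 receptor; B-score is computed from the integrated fluorescence ratio over baseline after carbachol; higher B-score means a larger calcium signal and so more RGS4 inhibition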
Target sequence (P49798 whole entry, looked up): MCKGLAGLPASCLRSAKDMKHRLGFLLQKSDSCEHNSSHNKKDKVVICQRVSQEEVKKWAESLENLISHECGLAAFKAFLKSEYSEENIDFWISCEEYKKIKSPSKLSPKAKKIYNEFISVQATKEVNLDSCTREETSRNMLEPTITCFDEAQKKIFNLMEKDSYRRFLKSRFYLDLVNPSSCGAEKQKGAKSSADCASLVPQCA
MrgX1 antagonist – blocks BAM8-22 activation of human MrgX1 receptor | MRGX1-HEK293 calcium flux, Fluo-4, BAM8-22 antagonism; hits give low values | actives 1.3% (n = 310,000) | B-score at 10 µM;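 active means calcium-response B-score plate-corrected more than 3 library SD below zero, starting fluorescence within 5 deviations, no agonist response on first addition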;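 further: peak minus trough fluorescence over baseline after final BAM8-22 challenge near maximal dose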
MrgX1 allo act – allosterically activates human MrgX1 receptor signaling | actives 0.63% (n = 310,000) | B-score at 10 µM | Q96LB2 | MrgX1-HEK293, Fluo-4 calcium flux, FDSS; hits give high values;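 active means plate-corrected calcium response at least 3 library SD above typical, normal starting fluorescence, not activating the receptor alone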;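 further: compound read alongside a low EC10 to EC30 dose of BAM8-22 agonist; peak minus trough fluorescence over baseline measured at the second addition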
MrgX1 ant reconf – human MrgX1 receptor antagonism, re-confirmation screen; actives 19% (n = 2,300); shares compounds with MrgX1 antagonist; remaining BAM8-22 calcium response % of control (hits give low values), % at 10 µM; AID 602420; MrgX1-HEK293, BAM8-22 calcium flux, Fluo-4; hits give low values;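 active means remaining agonist calcium response no higher than 100% minus 3 SD of agonist-only control wells, with starting fluorescence near control levels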;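 further: agonist BAM8-22 given at a near maximal EC90 to ECmax level; peak minus minimum fluorescence divided by baseline after agonist addition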
HEK293 Ca flux – activity in parental HEK293 cells lacking MrgX1. fluorescence ratio F(max-min)/F0 at 10 µM. Fluo-4 calcium fluorescence, FDSS. shares compounds with MrgX1 antagonist. actives 2% (n = 4,000);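 active means duplicate-averaged calcium fluorescence ratio at least three times the standard deviation of buffer wells, a nonspecific response in parental cells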
HEK293 Ca counter – MrgX1 allosteric activator counter-screen hit in parental HEK293 cells; shares compounds with MrgX1 antagonist; parental HEK293 calcium flux, Fluo-4 fluorescence ratio; hits give high values; AID 624114; actives 0.4% (n = 4,000); fluorescence ratio F(max-min)/F0 at 10 µM;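 active means calcium fluorescence ratio, averaged over duplicates, at least 3 SD of the buffer-well ratio, meaning a nonspecific response in receptor-free cells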;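 further: untransfected parental HEK293 lacking MrgX1 used as counterscreen for MrgX1 allosteric activators; fluorescence change taken during the second addition on a kinetic imager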
HEK293 Ca cntr2 – counter-screen for MrgX1 activators: effect in parental HEK293 cells; shares compounds with MrgX1 antagonist; Fluo-4 calcium fluorescence (FDSS); hits give high values; fluorescence ratio F(max-min)/F0 at 10 µM; actives 8.7% (n = 4,000); AID 624115;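 active means calcium fluorescence ratio at least three times the spread of buffer wells, meaning a non-specific response in parental cells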
Large screens that a line does not name were inactive (follow-up assays come after a bar, where shown). This is a sample that favours compounds with a hit; in the whole collection about 3.5% have one here.

CCn1c(=O)n(CC)c2cc(S(=O)(=O)Nc3c(C)cccc3C)ccc21	none
CN(C)c1nc(N(C)C)n(Cc2c(Cl)cccc2Cl)n1	none
CC(C)c1ccc(N(C(=O)CNC(=O)c2ccco2)C(C(=O)NC2CCCC2)c2cccnc2)cc1 (configuration not stated)	none
Cn1c(=O)n(Cc2ccccc2)c2ccccc21	none
CCOc1ccccc1C(=O)N(Cc1sccc1C)C1CCS(=O)(=O)C1 (configuration not stated)	none
COc1ccc(S(=O)(=O)N2CCC(C(=O)NCc3ccccn3)CC2)cc1C	none
Cc1ccc(NC(=O)CCc2nnc3ccc(N4CCC(C)CC4)nn23)nc1	MrgX1 antagonist -7.4 | MrgX1 ant reconf inactive | HEK293 Ca flux inactive | HEK293 Ca counter inactive | HEK293 Ca cntr2 inactive
CCN(CC(=O)Nc1ccc(NC(C)=O)cc1)C(=O)c1ccc2ccccc2c1	MrgX1 antagonist -5.1 | MrgX1 ant reconf inactive | HEK293 Ca flux inactive | HEK293 Ca counter inactive | HEK293 Ca cntr2 inactive
O=C(Cn1ccc2cc(S(=O)(=O)N3CCCC3)ccc21)NCc1ccco1	MrgX1 antagonist -4.6 | MrgX1 ant reconf inactive | HEK293 Ca flux inactive | HEK293 Ca counter inactive | HEK293 Ca cntr2 inactive
COc1ccc(NC(=O)CSc2nnc3c4c(nc(-c5ccccc5)n23)CC(C)(C)OC4)cc1	MrgX1 antagonist -7.24 | MrgX1 ant reconf inactive | HEK293 Ca flux inactive | HEK293 Ca counter inactive | HEK293 Ca cntr2 inactive
O=C(O)c1cc(S(=O)(=O)N2CCN(C(=O)c3ccco3)CC2)c(Cl)cc1Cl	none
O=C(CCSc1ccc(Cl)cc1)NC1CCCC1	none
CN1CCC(NCCC(c2ccc(F)cc2)c2ccc(Cl)cc2)CC1 (configuration not stated)	MrgX1 antagonist -4.6 | MrgX1 ant reconf inactive | HEK293 Ca flux inactive | HEK293 Ca counter inactive | HEK293 Ca cntr2 inactive
Cc1ccc(S(=O)(=O)N2CCc3ccccc3C2)cc1	none
Nn1c(SCC(=O)N2CCN(S(=O)(=O)c3ccc(Cl)cc3)CC2)nnc1-c1cccs1	none
NC(=O)Cn1nc([N+](=O)[O-])nc1Oc1ccccc1F	none
Brc1ccc(-c2nc3ncccn3c2NC2CCCCC2)o1	MrgX1 antagonist -5.3 | MrgX1 ant reconf inactive | HEK293 Ca flux inactive | HEK293 Ca counter inactive | HEK293 Ca cntr2 inactive
Cc1ccc2cc(C(c3nnnn3CC3CCCO3)N3CCc4ccccc4C3)c(=O)[nH]c2c1 (configuration not stated)	none
O=C(Cn1cnc2c(oc3ccccc32)c1=O)c1ccccc1	MrgX1 antagonist -8.2 | MrgX1 ant reconf inactive | HEK293 Ca flux inactive | HEK293 Ca counter inactive | HEK293 Ca cntr2 inactive
CCc1nc(NC(=O)Cc2csc(C)n2)sc1C(=O)OC	none
CCn1cnc2cc(NCc3ccc(C)cc3)ccc21	MrgX1 antagonist -4.59 | MrgX1 ant reconf inactive | HEK293 Ca flux inactive | HEK293 Ca counter inactive | HEK293 Ca cntr2 inactive
CSc1ccccc1OCc1cc(C(=O)N2CCc3c(Cl)cccc3C2)no1	none
CN(Cc1ccco1)S(=O)(=O)c1cc(F)ccc1CN1C(=O)c2cccnc2C1=O	MrgX1 antagonist -4.9 | MrgX1 ant reconf inactive | HEK293 Ca flux inactive | HEK293 Ca counter inactive | HEK293 Ca cntr2 inactive
Cc1ccc(S(=O)(=O)C2(C(=O)NC3CCCC3)CC2)cc1	none
COc1cc(/C=C2/C(=N)N3N=C(C)SC3=NC2=O)ccc1OS(=O)(=O)c1ccc(C)cc1	none
CN1C(=O)C(C)(C)c2cc(S(=O)(=O)N3CCC(C(=O)NCc4ccccc4Cl)CC3)ccc21	none
CCOc1ncccc1C(=O)OCC(=O)NCc1ccc2c(c1)OCO2	MrgX1 antagonist -4.9 | MrgX1 ant reconf inactive | HEK293 Ca flux inactive | HEK293 Ca counter inactive | HEK293 Ca cntr2 inactive
CC(NC(=O)c1ccc(-c2cc(C(F)(F)F)ccc2Cl)o1)c1ccccc1 (configuration not stated)	none
COc1ccc(C2=Nn3c(nnc3-c3ccccn3)SC2)cc1OC	none
Cc1cccc(C)c1OCC(=O)Nc1ncn[nH]1	none
O=C(CNC(=S)NC(=O)c1ccc(F)cc1)c1ccccc1	MrgX1 antagonist -4.7 | MrgX1 ant reconf inactive | HEK293 Ca flux inactive | HEK293 Ca counter inactive | HEK293 Ca cntr2 inactive
Cc1ccc(OCc2nnc(N)s2)cc1C	none
N#Cc1cc(NC2CCCC2)c([N+](=O)[O-])cc1C#N	MrgX1 antagonist -12 | MrgX1 ant reconf inactive | HEK293 Ca flux inactive | HEK293 Ca counter inactive | HEK293 Ca cntr2 inactive
Cc1cc(NCCCN2CCOCC2)n2c(nc3ccccc32)c1C#N	MrgX1 antagonist -6 | MrgX1 ant reconf 78% | HEK293 Ca flux inactive | HEK293 Ca counter inactive | HEK293 Ca cntr2 inactive
Cn1cc(S(=O)(=O)N2CCCC2)cc1C(=O)N1CCN(c2ccccc2)CC1	MrgX1 antagonist -7.7 | MrgX1 ant reconf 84% | HEK293 Ca flux inactive | HEK293 Ca counter inactive | HEK293 Ca cntr2 inactive
O=C(CNC(=O)c1ccccc1F)OCc1csc(-c2ccccc2)n1	MrgX1 antagonist -5 | MrgX1 ant reconf inactive | HEK293 Ca flux inactive | HEK293 Ca counter inactive | HEK293 Ca cntr2 inactive
CCOC(=O)Cc1csc(NC(=O)c2csc(C)c2)n1	none
CCN(CC)C(=O)N1CCC(NC(=O)c2ccccc2)CC1	MrgX1 antagonist -7.5 | MrgX1 ant reconf inactive | HEK293 Ca flux inactive | HEK293 Ca counter inactive | HEK293 Ca cntr2 inactive
Cc1sc(NC(=O)C2CCCCC2C(=O)O)c(C(N)=O)c1-c1ccccc1 (configuration not stated)	none
O=C(COC(=O)c1cnccn1)NCCc1ccc(Cl)cc1Cl	MrgX1 antagonist -5.9 | MrgX1 ant reconf inactive | HEK293 Ca flux inactive | HEK293 Ca counter inactive | HEK293 Ca cntr2 inactive
COc1ccc(OCC(=O)Nc2c3c(nn2-c2ccc(OC)cc2)CS(=O)(=O)C3)cc1	none
Cc1cc2oc(=O)cc(CN3CCN(S(=O)(=O)c4ccc5c(c4)OCCO5)CC3)c2cc1C	MrgX1 antagonist -8.6 | MrgX1 ant reconf inactive | HEK293 Ca flux inactive | HEK293 Ca counter inactive | HEK293 Ca cntr2 inactive
COC(=O)c1sc(-c2ccc(C(C)(C)C)cc2)cc1NC(=O)CCC(=O)O	MrgX1 antagonist -6.6 | MrgX1 ant reconf 58% | HEK293 Ca flux inactive | HEK293 Ca counter inactive | HEK293 Ca cntr2 inactive

Source: PubChem (Johns Hopkins Ion Channel Center)
